Experimental findings from the array DNA melting data of Ke et al. (doi:10.1101/2024.01.08.574731) are described below.

Series [1] is described as follows: melting temperature; fluorescence melt of hairpins on a sequencing array, two-state fit, raised by 9.35 °C to match UV melts. The following applies: sodium 0.088 M. Summed up:
(§1)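 Cy3 fluorescence of library hairpins on a sequenced MiSeq flow cell, with annealed Cy3 and quencher oligos, was imaged in 50 mM Na-HEPES pH 8.0, 25 mM NaCl in 2.5 °C steps up to 60 °C. Signals were normalised to pre-quench Cy3 and to control variants. Melting temperature and folding enthalpy came from bootstrapped two-state fits, inverse-variance combined over four replicates. Fitted temperatures were raised by 9.35 °C to match UV melts.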

Series [2] can be described thus: folding enthalpy; higher = less favourable; fluorescence melt of hairpins on a sequencing array, two-state fit. The following applies: sodium 0.088 M. The essentials: as §1

With GCTAGAGAAATCTAGC ((((((....)))))), the Tm in series [1] was 50.3 °C. In series [2], the folding enthalpy was -30.4 kcal/mol.
With GCACAACCGAAAGGTTGC (((..(((....)))))), the Tm in series [1] turned out to be 37.8 °C. Also, in series [2], the folding enthalpy was -8.1 kcal/mol.
The like results for GCTCCGGGAAACCGGAAC (.(((((....))))).) were, in that order, 43.2 °C and -12.4 kcal/mol.
GGCATCGAAAGATAGGCC ((((((....)))..))): the Tm in series [1] came out at 46 °C. Also, in series [2], the folding enthalpy was -27.2 kcal/mol.
The corresponding values for CGAGCGGAAACGCGTTCG ((((((....)))..))) are 49.9 °C and -12.6 kcal/mol.
The like results for GCCAACGCGAAAGCGGGC (((..(((....)))))) were, in that order, 63.4 °C and -16.4 kcal/mol.
As to GAGGATCCGAAAGGACTC (((..(((....)))))), in series [1], the Tm worked out at 30.6 °C. Further, the folding enthalpy in series [2] was -13.3 kcal/mol.
The like results for GAGGCTGGAAACAGCTTC ((.((((....)))).)) were, in that order, 49 °C and -19.8 kcal/mol.
The corresponding values for GTGCGAGGAAACTCGTGC (..((((....))))..) are 48.4 °C and -23.3 kcal/mol.
The corresponding values for GCAAGGCGAAAGCATTGC ((((.((....)).)))) are 67.2 °C and -38.2 kcal/mol.
Regarding GTAAGCTCGAAAGAGTAC (((..(((....)))))), the Tm in series [1] was found to be 27 °C. Moreover, in series [2], the folding enthalpy was -12.2 kcal/mol.
The corresponding values for GGCTCACGAAAGTGTGCC (((.(((....))).))) are 64.3 °C and -30.8 kcal/mol.
Regarding GCCTAGCGAAAGCCCGGC (((..((....))..))), the Tm in series [1] came to 42.7 °C. For the same sequence, the folding enthalpy in series [2] was -17.4 kcal/mol.
The corresponding values for GGGTGACGAAAGTCCCCC (((.(((....))).))) are 57.9 °C and -28.2 kcal/mol.
As for CGCGGAGCTTTCCGCG ((((((....)))))), the Tm in series [1] turned out to be 68.2 °C. For the same sequence, the folding enthalpy in series [2] is -20.8 kcal/mol.
The corresponding values for GAAGGGGGAAACCCTTTC (((.(((....))).))) are 41.1 °C and -18.7 kcal/mol.
The corresponding values for GATCGGGAGTCCGATC ((((((....)))))) are 56.5 °C and -39.6 kcal/mol.
Regarding GTCCAGGGAAACCTGGAC (((((((....))))))), the Tm in series [1] was 68.6 °C. In addition, the folding enthalpy in series [2] was -33.6 kcal/mol.
With GACGACGAAAGTCCGTC ((((((....))).))), the Tm in series [1] was found to be 53.4 °C. In addition, in series [2], the folding enthalpy was -29.9 kcal/mol.
GGATGACGAAAGTCGTCC (((.(((....))).))): the Tm in series [1] is 64.5 °C. Besides, the folding enthalpy in series [2] was -38.4 kcal/mol.
With GAAGTACGAAAGTATTC (((.(((....)))))), in series [1], the Tm was found to be 27.1 °C. Besides, the folding enthalpy in series [2] was -10.4 kcal/mol.
The like results for GTTTCCCGAAAGGGAAC (((.(((....)))))) were, in that order, 50.6 °C and -14.1 kcal/mol.
The corresponding values for GGATAACGAAAGTTTCC (((.(((....)))))) are 40.1 °C and -20.4 kcal/mol.
Take GATCCTTCGTAGGATC ((((((....)))))): the Tm in series [1] is 53 °C. Further, in series [2], the folding enthalpy is -33.7 kcal/mol.
The corresponding values for GCCTCCGGAAACGGAGAC (.(((((....))))).) are 47 °C and -15.8 kcal/mol.
The like results for GTACACGGAAACGCGTAC ((((.((....)).)))) were, in that order, 48.3 °C and -40.1 kcal/mol.
The corresponding values for GCGGTCGAAAGACACGC ((((((....))).))) are 61.8 °C and -27.4 kcal/mol.
In the case of GTTTCCGAAAGGAACAAC ((((((....)))..))), the Tm in series [1] is 31.2 °C. Further, the folding enthalpy in series [2] was -13.7 kcal/mol.
The like results for GATCCAATATTGGATC ((((((....)))))) were, in that order, 52.2 °C and -41.7 kcal/mol.
The like results for AGGGGGAAACCCCT (((((....))))) were, in that order, 53.5 °C and -17.5 kcal/mol.
The corresponding values for GTTCAAGGAAACTCGAAC ((((.((....)).)))) are 28.7 °C and -11.7 kcal/mol.
On to GCCTCGGGAAACCGAGAC (.(((((....))))).), for which the Tm in series [1] was determined as 46.2 °C. In series [2], the folding enthalpy was -15.8 kcal/mol.
As to GTTTGCGAAAGCAGGAAC ((((((....)))..))), the Tm in series [1] turned out to be 30.7 °C. Also, the folding enthalpy in series [2] is -10.3 kcal/mol.
The corresponding values for GATCATCAGATGATC ((((((...)))))) are 44.5 °C and -35.1 kcal/mol.
The like results for GGTAGTACGAAAGTAACC (((..(((....)))))) were, in that order, 27.4 °C and -10.7 kcal/mol.
The like results for GGGCGCCGAAAGGCACCC (((.(((....))).))) were, in that order, 67.5 °C and -22.8 kcal/mol.
In the case of GTTAGGTCGAAAGACAAC (((..(((....)))))), the Tm in series [1] was 27.2 °C. Also, the folding enthalpy in series [2] is -11.1 kcal/mol.
For the sequence GATCACAGTGGTGATC ((((((....)))))), the Tm in series [1] stood at 56.5 °C. In series [2], the folding enthalpy was -50 kcal/mol.
The like results for GTGTGCGAAAGCACCAC ((((((....))).))) were, in that order, 51 °C and -9.37 kcal/mol.
The corresponding values for GGGTATGGAAACATATCC ((.((((....)))).)) are 44.2 °C and -39.3 kcal/mol.
With GCGCGGCGAAAGCCCAGC ((..(((....)))..)), in series [1], the Tm is 57.5 °C. Further, the folding enthalpy in series [2] is -16 kcal/mol.
As for GGAGATGGAAACATCCCC ((.((((....)))).)), the Tm in series [1] is 41.3 °C. For the same sequence, the folding enthalpy in series [2] is -26.6 kcal/mol.
As to GTCTTCGAAAGAAATGAC ((((((....)))..))), the Tm in series [1] amounted to 25.1 °C. Also, the folding enthalpy in series [2] was -9.91 kcal/mol.
In the case of GATCGGGGCCCGATC ((((((...)))))), the Tm in series [1] worked out at 60.5 °C. Further, the folding enthalpy in series [2] was -41.2 kcal/mol.
The corresponding values for GAGGCAGGAAACTGTCTC (((.(((....))).))) are 50.2 °C and -34.1 kcal/mol.
On to GATCTTGGCCAAGATC ((((((....)))))), for which the Tm in series [1] came to 54.8 °C. In addition, in series [2], the folding enthalpy was -57.1 kcal/mol.
The corresponding values for GCTTATCGAAAGATTAGC (((.(((....))).))) are 44.8 °C and -35.9 kcal/mol.
Take GATCCGGTGGCGGATC ((((((....)))))): the Tm in series [1] was found to be 56.5 °C. Further, the folding enthalpy in series [2] is -31.4 kcal/mol.
The like results for GCGCGCTCGAAAGAGCGC (((..(((....)))))) were, in that order, 66.8 °C and -6.02 kcal/mol.
In the case of GGAAAGGGAAACCTTTCC (((((((....))))))), the Tm in series [1] came out at 55.8 °C. Moreover, the folding enthalpy in series [2] is -41.9 kcal/mol.
Consider GATCTGGGGGCAGATC ((((((....)))))), for which the Tm in series [1] was 51 °C. In addition, the folding enthalpy in series [2] is -41 kcal/mol.
Regarding GCGGCTGGAAACAGCTGC ((.((((....)))).)), the Tm in series [1] worked out at 63.6 °C. In series [2], the folding enthalpy is -39.1 kcal/mol.
On to GTATCCGAAAGGACTTAC ((((((....)))..))), for which the Tm in series [1] was found to be 28.6 °C. In series [2], the folding enthalpy is -11.4 kcal/mol.
The corresponding values for GATCCCTGCAGGGATC ((((((....)))))) are 66 °C and -37.8 kcal/mol.
The like results for GATCAGCCCCCTGATC ((((((....)))))) were, in that order, 48.2 °C and -36.2 kcal/mol.
Turning to GATTGTGGAAACACGATC (((.(((....))).))), the Tm in series [1] stood at 48.1 °C. Also, the folding enthalpy in series [2] was -31.7 kcal/mol.
For GCTTATGGAAACGTAAGC (((((.(....).))))), the Tm in series [1] stood at 45.1 °C. In addition, the folding enthalpy in series [2] is -44 kcal/mol.
Consider GCGATCGGAAACGGTCGC ((((.((....)).)))), for which the Tm in series [1] came out at 66.8 °C. For the same sequence, the folding enthalpy in series [2] was -39.1 kcal/mol.
The corresponding values for GAACTGGGAAACCAGCTC ((.((((....)))).)) are 38.5 °C and -19.4 kcal/mol.
The corresponding values for CGCGTCGGAAACGAGCG (((.(((....)))))) are 54.9 °C and -31.7 kcal/mol.
For CGCGGAAAATCCGCG ((((((...)))))), the Tm in series [1] is 62.3 °C. The folding enthalpy in series [2] is -42.4 kcal/mol.
The like results for GAATGACGAAAGTCCTTC (((.(((....))).))) were, in that order, 38.5 °C and -26.7 kcal/mol.
The corresponding values for GCCCAGCGAAAGCTAGGC (((.(((....))).))) are 54.1 °C and -42.3 kcal/mol.
Regarding GGATTTGGAAACAAGTCC (((.(((....))).))), the Tm in series [1] was 42.7 °C. Besides, the folding enthalpy in series [2] was -31.5 kcal/mol.
The corresponding values for GCCCCGCGAAAGCAGTGC ((.(.((....)).).)) are 34 °C and -11.8 kcal/mol.
As to GGAGCCGAAAGGCCGTCC ((((((....)))..))), the Tm in series [1] is 36.3 °C. In series [2], the folding enthalpy is -9.47 kcal/mol.
Consider GCGTTTACGAAAGTACGC (((..(((....)))))), for which, in series [1], the Tm stood at 47.9 °C. Further, in series [2], the folding enthalpy is -24.4 kcal/mol.
For the sequence GGGCATCGAAAGATCCC (((.(((....)))))), in series [1], the Tm turned out to be 50.4 °C. Besides, the folding enthalpy in series [2] was -30.4 kcal/mol.
The corresponding values for CGTACGGAAACGTTACG ((((((....))).))) are 46.1 °C and -30.6 kcal/mol.
The corresponding values for GATCAAGTGGTTGATC ((((((....)))))) are 41.9 °C and -27.6 kcal/mol.
The like results for GATCTTGATAAAGATC ((((((....)))))) were, in that order, 52.1 °C and -40.9 kcal/mol.
As to GGACATCGAAAGATTTCC (((.(((....))).))), the Tm in series [1] amounted to 39.6 °C. Further, in series [2], the folding enthalpy was -32 kcal/mol.
Regarding GCCTAGAAATAGGC (((((....))))), the Tm in series [1] is 49.8 °C. The folding enthalpy in series [2] was -29.2 kcal/mol.
Turning to GCGATGCGAAAGCCTGGC ((.(.((....)).).)), the Tm in series [1] is 29.1 °C. Besides, the folding enthalpy in series [2] was -11.5 kcal/mol.
